# The sample as a whole holds a higher share of hits than the screen did.
# HCT116 bCat-KO = beta-catenin-lacking colon tumor cell growth suppression; HCT116 beta-catenin knockout viability, CellTiter-Glo, 60 h; stronger effect = lower value; actives 1.5% (n = 140,000); AID 818; viability, % at 10 µM;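 active means viability at or under a set limit, the compound median less 4 SD, cut at about 6% in these data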;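 further: 0% = Hyamine 1622 control at 20 µM and 100% = untreated cell control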
# Fibroblast inh = blocks proliferation of human lung fibroblasts; LL 47 human lung fibroblast viability, ATP luminescence; stronger effect = lower value; viability, % at 10 µM; actives 1.1% (n = 85,000);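 active means viability at or below 50% in the single dose screen; inactive means viability above 50%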;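 further: compound exposure lasted 72 h before the ATP readout; 100% = median luminescence of untreated cell-only wells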
#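 Material: human LL 47 lung fibroblast cells; quantity: 1,150 cells/well; medium: IMEM plus 15% FBS; doses: 0.1% DMSO in all compound wells; timing: overnight attachment after seeding, then 72 h compound exposure at 37 °C; detection: CellTiter-Glo luminescence; measure: % viability of median cell-only signal; controls: cell-only wells, no compound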
# H69AR inhibit = blocks growth of human H69AR lung tumor cells | H69AR lung tumor viability, ATP luminescence, 72 h; stronger effect = lower value | actives 6% (n = 85,000) | viability, % at 10 µM;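 active means viability at or below 40%; inactive means viability above 40%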;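 further: multidrug resistant small cell line overexpressing MRP-1 efflux transporter; 100% = mean luminescence of untreated control wells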
# PTEN del growth = growth suppressors of cells with PTEN tumor suppressor deletion. HCT116 PTEN-null viability, CellTiter-Glo, 60 h; stronger effect = lower value. viability, % at 10 µM. actives 1.2% (n = 140,000);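 active means viability at or below a set limit, 4 SD under the median of all tested compounds, cut at about 3.7% in these data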;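 further: PTEN knockout HCT116 line with beta catenin targeted HCT116 as companion control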
# HUVEC inhibit = inhibitors of human endothelial cell proliferation | HUVEC proliferation, CellTiter-Glo luminescence, 72 h; stronger effect = lower value | viability, % at 10 µM (by protocol) | actives 1.1% (n = 86,000) | AID 648;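 active means viability at or below 30%; inactive means viability above 30%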;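 further: 100% = median luminescence of DMSO-only cell control wells on each plate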
# Candida biofilm = kills Candida albicans biofilms. actives 0.14% (n = 85,000). AID 834. C. albicans biofilm + clotrimazole, Alamar Blue. inhibition, % at 6 µM;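 active means inhibition above 20%; inactive means inhibition below 20%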;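 further: preformed 24 hr biofilms exposed to compound for 48 hr; 0% = biofilm without compound and 100% = blank killed by clotrimazole plus chlorhexidine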
# Starred values were filed as active, the others as inactive; · = no result given.
SMILES,HCT116 bCat-KO,Fibroblast inh,H69AR inhibit,PTEN del growth,HUVEC inhibit,Candida biofilm
CN(C)c1ccc([C@@H]2[C@@H]([N+](=O)[O-])[C@H]3C=Cc4ccccc4N3[C@H]2C(=O)c2ccc(Cl)cc2)cc1,8.0,·,·,7.3,·,·
Nc1c([N+](=O)[O-])cnnc1-c1ccccc1,89.4,·,·,82.1,·,·
Nc1c(C(=O)NCCN2CCOCC2)c2nc3ccccc3nc2n1CCc1ccccc1,42.6,87.3,47.1,21.8,58.2,4.8
COc1cc(C2Nn3c(nnc3-c3ccccc3OC)S2)ccc1O (stereo not given),99.1,103.4,86.1,109.5,100.8,-1.7
O=C(NCc1ccco1)c1nn2c(C(F)(F)F)cc(-c3cccs3)nc2c1Br,83.9,79.4,32.4*,89.2,65.9,-1.3
COCCCNC(=O)c1ccc(Cn2c(=O)[nH]c3ccccc3c2=O)cc1,56.1,70.0,22.6*,57.3,58.7,8.9
O=C(Cc1ccccc1)N/N=C/c1ccc([N+](=O)[O-])s1,1.4*,·,·,1.0*,·,·
O=C(N/N=C/C(Br)=C/c1ccccc1)c1n[nH]c2c1CCC2,2.7*,59.3,1.8*,1.7*,30.3,-1.6
COC(=O)c1ccccc1NC(=O)c1ccc(-c2ccccc2F)o1,85.5,68.0,12.8*,76.3,36.1,-5.2
CCn1c(SCc2ccccc2)nnc1-c1ccc(S(=O)(=O)N2CCCCC2)cc1,72.4,86.2,26.1*,71.2,99.9,6.2
Cc1ccc(N2C(N)=C(C#N)C(c3ccsc3)C3=C2CC(C)(C)CC3=O)cc1 (stereo not given),74.7,86.6,48.1,75.5,83.6,4.7
CCC1(C)OCC(Cn2c3ccccc3c3ccccc32)O1 (stereo not given),77.0,85.7,25.4*,91.8,64.7,6.7
CC(=O)C1=C(C)NC(SCC(=O)c2ccccc2)=C(C#N)C1c1ccco1 (stereo not given),64.0,·,62.9,50.8,72.2,-3.2
CC1Cc2ccccc2N1C(=O)COC(=O)Cn1nnc(-c2ccccc2)n1 (stereo not given),98.0,100.6,21.6*,98.4,97.7,4.0
CN(C)S(=O)(=O)c1ccc(Cl)c(NC(=O)CSc2nc3ccccc3c(=O)n2CCCN2CCOCC2)c1,83.3,·,·,93.0,·,·
Cc1ccc(N2C(N)=C(C#N)C(c3cccnc3)C3=C2CC(C)(C)CC3=O)cc1 (stereo not given),87.4,78.7,23.5*,90.7,87.0,4.2
COC(=O)C1=C(C)NC2=C(C(=O)CCC2)C1c1ccsc1 (stereo not given),105.0,107.4,79.4,87.5,99.9,·
O=C1c2sc3nc4ccccc4n3c2C(=O)N1c1ccccc1Cl,95.7,70.8,2.9*,94.0,71.6,6.5
O=C(Nc1ccc(OC(F)(F)F)cc1)Nc1cccc([N+](=O)[O-])c1,2.9*,·,·,3.5*,·,·
Cc1c(C(=O)Nc2ccncc2)sc2nc(-c3ccc(F)cc3)cn12,48.2,76.1,17.0*,35.9,28.9*,32.1*
CCCn1c2ccccc2c2nnc(SC(CC)C(=O)Nc3sc4c(c3C#N)CCCC4)nc21 (stereo not given),79.3,·,·,65.8,·,·
COc1ccc(C(=O)N(Cc2ccco2)C(C(=O)NC2CCCC2)c2ccc(O)cc2)cc1OC (stereo not given),78.3,103.9,73.2,80.3,94.7,3.9
O=C(CSc1nnc(CCCN2C(=O)c3cccc4cccc(c34)C2=O)n1-c1ccccc1)N1CCN(CCO)CC1,95.3,·,·,99.9,·,·
COC(=O)C1=C(C)N(c2ccc(Cl)c(Cl)c2)C(=O)C1,3.6*,65.6,42.5,3.6*,75.0,5.4
COc1cccc(/C=C/C(=O)c2c(O)cc(C)oc2=O)c1O,53.6,68.6,4.0*,62.4,60.5,4.4
SMILES,HCT116 bCat-KO,Fibroblast inh,H69AR inhibit,PTEN del growth,HUVEC inhibit,Candida biofilm
CCCCn1c(SCC(=O)NC(C)CC)nc2ccc(N3CCOCC3)cc2c1=O (stereo not given),94.9,·,·,84.7,·,·
N=c1n(Cc2ccccc2)c2ccccc2n1Cc1ccccc1,26.6,·,·,38.1,·,·
O=S1(=O)C=CC(Sc2nc3ccccc3[nH]2)C1 (stereo not given),106.6,101.8,19.9*,101.7,102.0,-5.4
O=C(c1cc(-c2cccnc2)nc2ccc(Br)cc12)N1CCN(c2ncccn2)CC1,51.3,80.1,5.3*,51.8,51.0,6.2
COCCNC(=O)c1c(NC(=O)c2nc(SC)ncc2Cl)sc2c1CCCC2,33.8,·,·,40.7,·,·
Cc1cc(-n2c(C)cc(C(=O)CSc3ccc4c(c3)OCCO4)c2C)no1,74.5,97.6,60.5,67.9,78.8,11.8
CCOC(=O)c1cc(C(C)(C)C)oc1CNC(=O)c1c(C)oc2c1CCCC2,80.7,93.3,75.4,75.1,96.7,1.4
Cc1ccc(C2(c3ccc(C)cc3)CC2C(=O)Nc2ccc([N+](=O)[O-])cc2O)cc1 (stereo not given),2.3*,·,·,3.3*,·,·
COc1ccc(-c2nc(-c3ccc(NC(=O)c4ccncc4)cc3)no2)cc1OC,23.7,·,·,25.7,·,·
Nc1c(C(=O)Nc2nc3ccccc3s2)sc2nc(-c3cccs3)ccc12,-0.1*,·,·,0.1*,·,·
CCOc1ccc2nc(NC(=O)c3ccoc3C)sc2c1,24.1,35.4*,20.4*,28.0,42.1,·
Cc1cc(NC(=O)CN2CCc3ccccc3C2)nc2c1c(=O)oc1ccccc12,·,86.1,27.9*,·,83.7,7.2
CC(C)c1ccc(C2C3CSCC=C3C(C#N)=C(N)C2(C#N)C#N)cc1 (stereo not given),38.3,86.1,1.4*,49.7,6.8*,1.4
O=C(Nc1ccc(Cl)cc1)NC1CCCCC1,108.1,103.9,70.9,95.3,97.8,2.0
CCSc1nnc(NC(=O)c2cnccn2)s1,·,·,49.2,·,96.5,8.5
Oc1ccc2c(c1)oc1cc(O)ccc12,82.7,75.7,5.2*,97.2,56.7,6.7
CCOc1ccccc1NC(=O)Cn1nnc(C(=O)Nc2ccc(C)cc2)c1N,89.5,82.9,78.1,107.3,75.7,10.2
COc1cccc(-c2nnc(SCC3CNC(=O)O3)n2-c2ccc(Cl)cc2)c1 (stereo not given),96.3,·,·,91.2,·,·
COc1ccc(CNC(=O)CSc2ccc(Br)cc2)cc1OC,94.1,·,·,93.8,·,·
Cn1c(=O)c2c(nc(Oc3ccc4c(c3)OCO4)n2Cc2ccc(Cl)cc2)n(C)c1=O,100.0,·,12.4*,69.2,11.9*,4.1
CC(C)c1nc(SCC(=O)N2CCCc3ccccc32)c2c(=O)n(C)c(=O)n(C)c2n1,11.1,83.7,14.2*,8.8,57.4,6.2
CC1(C)CC(=O)C2=C(C1)OC1=C(C2)C(=O)CC(C)(C)C1,93.8,·,·,94.3,·,·
O=C(Nc1ccc2c(c1)OCO2)c1cnn2c(C(F)(F)F)cc(-c3ccco3)nc12,75.3,52.8,27.4*,70.2,66.3,8.1
CCNc1nc(Oc2ccccc2)nc(OC(C)C(=O)OCC)n1 (stereo not given),103.3,91.5,72.3,98.2,95.0,8.3
Cc1ccc(NC(=O)c2ccc(-c3nn(C)c(=O)c4ccccc34)cc2)cc1,87.3,106.1,34.6*,78.9,67.0,3.3
C=CCn1c(COc2cc(C)ccc2C(C)C)nnc1SCC(=O)c1c(N)n(C)c(=O)n(C)c1=O,65.8,·,·,65.7,·,·
O=C(Oc1ccnc2cc(Cl)ccc12)N1CCCCCC1,59.7,87.6,25.9*,59.9,113.8,4.7

# Bioassay records: PubChem, several laboratories
